ChEMBL document CHEMBL1122519, “Bispyridinamines: a new class of topical antimicrobial agents as inhibitors of dental plaque” (1984)

Tests used:
Escherichia coli [1] = assay: Minimum inhibitory concentration against Escherichia coli (Vogel); type: functional
In short: (§1)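 Serial twofold tube dilution in tryptose phosphate broth. Each compound was prepared as a 1000 μg/mL aqueous stock and diluted in double-strength broth, then 2×10^5 cells were added. Tubes were incubated aerobically at 37 °C for 24 h. The MIC was taken as the lowest concentration with no visible growth.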

Klebsiella pneumoniae = assay: Minimum inhibitory concentration against Klebsiella pneumonia 39645; type: functional; in short: as §1
[2] = Compound is evaluated for stain index; type: functional
In short: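 Ratio of the minimum concentration staining a plaque-free ceramic hydroxylapatite plate to the minimum plaque-inhibiting concentration, both run under the same conditions. Plates got two 1-min soaks (0.1–0.001%), each followed by air-drying, then a water rinse. They were then held 24 h anaerobically at 37 °C in sucrose beef-extract medium, with or without S. mutans OMZ-61, repeated once. Staining was 1-min 1% FD&C Red No. 3, scored visually.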

Escherichia coli [3] = assay: Antimicrobial minimum inhibitory concentration against Escherichia coli 100/B22; type: functional; in short: as §1
Pseudomonas aeruginosa = assay: Minimum antimicrobial inhibitory concentration against Pseudomonas aeruginosa MGH-2; type: functional; in short: as §1
Escherichia coli [4] = assay: Antimicrobial minimum inhibitory concentration against Escherichia coli AB1932-1; type: functional; in short: as §1
Streptococcus mutans [5] = assay: Minimum plaque inhibitory concentration using a standard test organism, Streptococcus mutans OMZ-61; type: functional, organism-based
In short: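 Ceramic hydroxylapatite plates were soaked twice for 1 min each in compound at […] (aqueous), air-dried and rinsed, then hung in sucrose beef-extract medium (pH 7.0) inoculated with late-log S. mutans OMZ-61. Incubation was anaerobic at 37 °C for 24 h, and treatment plus reinoculation were repeated for a second 24 h. Plaque was stained with 1% FD&C Red No. 3 and scored visually. The value is the lowest concentration giving no plaque while medium growth matched control.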

Proteus mirabilis = assay: Minimum antimicrobial inhibitory concentration against Proteus mirabilis MGH-1; type: functional; in short: as §1
Staphylococcus aureus = assay: Minimum antimicrobial inhibitory concentration against Staphylococcus aureus; type: functional; in short: as §1
Actinomyces viscosus = assay: Compound is evaluated for minimal bactericidal concentration against plaque formation for Actinomyces viscosus; type: functional, organism-based
In short: (§2)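 Preformed in vitro plaques of S. mutans NCTC 10449 or A. viscosus M-100 were grown on ceramic hydroxylapatite under anaerobic conditions at 37 °C in sucrose-supplemented medium. Plaques were immersed for 30 min at 37 °C in compound at 0.3–20 mM, rinsed, and moved to broth containing bromocresol purple. Kill was judged by no acid production, no turbidity increase and no growth on plating at 48 h. Plaques were run in quadruplicate.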

Streptococcus mutans [6] = assay: Compound is evaluated for minimal bactericidal concentration against plaque formation for Streptococcus mutans; type: functional, organism-based; in short: as §2

SMILES	MIC (Escherichia coli [1]) [µg/mL]	MIC (Klebsiella pneumoniae) [µg/mL]	MIC (Escherichia coli [3]) [µg/mL]	MIC (Pseudomonas aeruginosa) [µg/mL]	MIC (Escherichia coli [4]) [µg/mL]	MIC (Proteus mirabilis) [µg/mL]	MIC (Staphylococcus aureus) [µg/mL]	Stain index [2]	Concentration (Streptococcus mutans [5]) [%]	Concentration (Actinomyces viscosus) [mM]	Concentration (Streptococcus mutans [6]) [mM]
Br.Br.CCCCCCCCCN=c1ccn(CCCCCCCCCCn2ccc(=NCCCCCCCCC)cc2)cc1	2	3.9	3.9	3.9	3.9	3.9	2	1	0.004	2.7	1.35
CCCCCCN=c1ccn(CCCCCCCCCCCCCCn2ccc(=NCCCCCC)cc2)cc1.Cl.Cl	1	1	0.5	3.9	0.5	3.9	0.5	1	0.004	2.8	1.4
Br.Br.CCCCCCCCCN=c1ccn(CCCCCCCCCn2ccc(=NCCCCCCCCC)cc2)cc1	2	3.9	2	3.9	3.9	3.9	2	1	0.004	1.37	1.37
Br.Br.c1cn(CCCCn2ccc(=NC3CCCCC3)cc2)ccc1=NC1CCCCC1	125	> 500	125	> 500	125	> 500	125	–	> 1	–	–
Br.Br.CCCCCCCCCN=c1ccn(CCCCCCCCCCCCn2ccc(=NCCCCCCCCC)cc2)cc1	3.9	3.9	3.9	3.9	7.8	3.9	2	1	0.01	2.6	1.3
Br.Br.CCCCCCCCCCN=c1ccn(CCCCCCCn2ccc(=NCCCCCCCCCC)cc2)cc1	3.9	7.8	3.9	7.8	3.9	3.9	1	–	0.01	–	–
Br.Br.Fc1ccc(N=c2ccn(CCCCCCCCn3ccc(=Nc4ccc(F)cc4)cc3)cc2)cc1	15.6	> 62.5	15.6	> 62.5	7.8	> 125	2	–	> 1	–	–
Br.Br.Fc1ccc(N=c2ccn(CCCCCCn3ccc(=Nc4ccc(F)cc4)cc3)cc2)cc1	31.3	> 125	15.6	> 62.5	15.6	> 125	15.6	–	> 1	–	–
Br.Br.N=c1ccn(CCCCCCCCn2ccc(=N)cc2)cc1	125	> 500	250	> 500	125	> 500	31.3	–	> 1	–	–
Br.Br.CCCCCCCCCCCCN=c1ccn(CCCCCCn2ccc(=NCCCCCCCCCCCC)cc2)cc1	31.3	> 62.5	62.5	> 62.5	> 62.5	> 62.5	7.8	–	0.1	–	–
Br.Br.CCCCCCCCCCN=c1ccn(CCCCCCCCCCn2ccc(=NCCCCCCCCCC)cc2)cc1	7.8	31.3	15.6	15.6	15.6	7.8	2	–	0.01	–	–
CCCCCCCN=c1ccn(CCCCCCCCCCCCCCn2ccc(=NCCCCCCC)cc2)cc1.Cl.Cl	2	3.9	1	2	1	3.9	1	–	0.01	–	–
Br.Br.c1cn(CCCCCCn2ccc(=NC3CCCCC3)cc2)ccc1=NC1CCCCC1	> 125	> 125	> 125	> 125	125	> 125	15.6	–	> 1	–	–
Br.Br.c1cn(CCCCCCCCn2ccc(=NC3CCCCC3)cc2)ccc1=NC1CCCCC1	62.5	> 125	62.5	250	31.3	> 125	3.9	–	> 1	–	–
Br.Br.CCCCCCCCCCCCN=c1ccn(CCCCCCCCCn2ccc(=NCCCCCCCCCCCC)cc2)cc1	62.5	> 62.5	62.5	> 62.5	> 62.5	62.5	7.8	–	0.1	–	–
Br.Br.CCCCCCCCCCCCN=c1ccn(CCCCCCCCn2ccc(=NCCCCCCCCCCCC)cc2)cc1	31.3	> 62.5	> 62.5	> 62.5	62.5	62.5	7.8	–	0.1	–	–
CS(=O)(=O)O.CS(=O)(=O)O.Clc1ccc(N=c2ccn(CCCCCCCCCCn3ccc(=Nc4ccc(Cl)cc4)cc3)cc2)cc1	1.6	3.1	1.6	62.5	0.8	> 125	0.4	–	> 1	–	–

More lines, main results first:

MIC (Escherichia coli [1]) [µg/mL]	MIC (Klebsiella pneumoniae) [µg/mL]	MIC (Escherichia coli [3]) [µg/mL]	MIC (Pseudomonas aeruginosa) [µg/mL]	MIC (Escherichia coli [4]) [µg/mL]	MIC (Proteus mirabilis) [µg/mL]	MIC (Staphylococcus aureus) [µg/mL]	SMILES	Stain index [2]	Concentration (Streptococcus mutans [5]) [%]	Concentration (Actinomyces viscosus) [mM]	Concentration (Streptococcus mutans [6]) [mM]
1	1	0.5	7.8	1	3.9	0.2	CCCCCCCCN=c1ccn(CCCCCCCCn2ccc(=NCCCCCCCC)cc2)cc1.Cl.Cl	10	0.005	0.88	8.8
0.5	1	0.5	7.8	1	7.8	0.2	CCCCCCCN=c1ccn(CCCCCCCCCCn2ccc(=NCCCCCCC)cc2)cc1.Cl.Cl	10	0.004	1.46	0.73
2	3.9	2	15.6	2	7.8	1	CCCCCCCCCN=c1ccn(CCCCCCn2ccc(=NCCCCCCCCC)cc2)cc1.Cl.Cl	1	0.01	7.3	7.3
31.3	31.3	7.8	125	3.9	> 125	0.5	Br.Br.CCCCCCCN=c1ccn(CCCCCn2ccc(=NCCCCCCC)cc2)cc1	–	> 1	–	–
3.9	7.8	2	125	1	125	0.3	Br.Br.CCCCC(CC)CN=c1ccn(CCCCCCCCn2ccc(=NCC(CC)CCCC)cc2)cc1 (stereo not drawn)	–	0.004	–	–
31.3	125	7.8	> 125	7.8	> 250	0.5	Br.Br.CCCCCCN=c1ccn(CCCCCCn2ccc(=NCCCCCC)cc2)cc1	–	1	–	–
3.9	7.8	3.9	125	3.9	> 125	0.5	Br.Br.CCCCC(CC)CN=c1ccn(CCCCCCCn2ccc(=NCC(CC)CCCC)cc2)cc1 (stereo not drawn)	–	> 1	–	–
62.5	> 125	31.3	125	7.8	> 125	1	Br.Br.CCCCC(CC)CN=c1ccn(CCCCn2ccc(=NCC(CC)CCCC)cc2)cc1 (stereo not drawn)	–	> 1	–	–
3.9	3.9	2	> 62.5	2	> 125	0.2	CCCCCCCN=c1ccn(CCCCCCn2ccc(=NCCCCCCC)cc2)cc1.Cl.Cl	–	> 1	–	–
1	2	1	3.9	1	3.9	0.5	Br.Br.CCCCC(CC)CN=c1ccn(CCCCCCCCCCCCn2ccc(=NCC(CC)CCCC)cc2)cc1 (stereo not drawn)	–	0.004	–	–
1	1	0.5	15.6	1	7.8	0.2	CCCCCCN=c1ccn(CCCCCCCCCCCCn2ccc(=NCCCCCC)cc2)cc1.Cl.Cl	–	0.01	–	–
31.3	> 125	15.6	> 250	7.8	> 250	1	Br.Br.CCCCCCCN=c1ccn(CCCCn2ccc(=NCCCCCCC)cc2)cc1	–	> 1	–	–
